Published values collected from several papers.
Lines come from different studies, so protocols differ.
BRAF: Serine/threonine-protein kinase B-raf (BRAF, Homo sapiens, UniProt P15056)
BRAF V600E: Serine/threonine-protein kinase B-raf (BRAF, Homo sapiens, UniProt P15056, V600E)

| SMILES | target | test | setting | inhibition |
| --- | --- | --- | --- | --- |
| COc1cc2ncnc(Nc3ccc(Oc4ccccc4)cc3C)c2cc1OC | BRAF | enzyme activity, inhibitor | 1 µM | 7% |
| Cc1ccc(C(CS(=O)(=O)c2ccccc2)=NNC2=NC(=O)C(=NNc3ccccc3)S2)cc1 | BRAF V600E | enzyme activity, inhibitor, ATP luminescence | 0.1 µM | 54% |
| O=C(CSc1nc2nccnc2c(=O)n1CCc1ccccc1)Nc1nccs1 | BRAF V600E | enzyme activity, inhibitor | 10 µM | -2% |
| Cc1ccc(N=Nc2sc(NN=C(CS(=O)(=O)c3ccccc3)c3ccc(C)cc3)nc2C)cc1 | BRAF V600E | enzyme activity, inhibitor, ATP luminescence | 10 µM | 87% |
| C=CC(=O)Nc1cc(Nc2nccc(Nc3cc(Cl)c(F)cc3C(C)(C)O)n2)c(OC)cc1N1CC[C@@H](N(C)C)C1 | BRAF | enzyme activity, inhibitor | 1 µM | 4% |
| Cn1cncc1C1=CN(c2ncnc3[nH]cnc23)CCS1 | BRAF | enzyme activity, inhibitor, radiometric | 50 nM | 12.9% |
| CN1CC(Oc2cnc(C#N)cc2-c2ccn3nc(NC(=O)C4CC4)cc3c2)C1 | BRAF | enzyme activity, inhibitor | 1 µM | 2% |
| COc1cc(-c2cc(-c3ccc(N4CCNCC4)cc3)cnc2N)cc(OC)c1OC | BRAF V600E | enzyme activity, inhibitor | 0.1 µM | 5% |
| COc1ccc(-c2csc(NN=C(CS(=O)(=O)c3ccccc3)c3ccc(F)cc3)n2)cc1 | BRAF V600E | enzyme activity, inhibitor, ATP luminescence | 10 nM | 25% |
| CS(=O)(=O)Nc1cccc(-c2csc(NC(=O)CSc3nc4nccnc4c(=O)n3CCc3ccccc3)n2)c1 | BRAF | enzyme activity, inhibitor | 10 µM | 1% |
| CCOc1cc(-c2nncn2C)ccc1Nc1ncc2cc(C)nc(NCC(C)(C)C)c2n1 | BRAF | cell-free assay, TR-FRET | 1 µM | ≤ 15% |
| CN(C)C1CCN(CC#Cc2nn(C3CCCC3)c3nc(NCc4ccccc4)ncc23)C1 (stereo not drawn) | BRAF | enzyme activity, inhibitor, FRET | 1 µM | 1% |
